Experimental findings from ChEMBL document CHEMBL1127455, “8-Azaxanthine derivatives as antagonists of adenosine receptors” (J Med Chem, 1994) are described below.

For assay [1], the target named is T1, Adenosine receptor A1 (Bos taurus, UniProt P28190).
T1 sequence (P28190 whole entry): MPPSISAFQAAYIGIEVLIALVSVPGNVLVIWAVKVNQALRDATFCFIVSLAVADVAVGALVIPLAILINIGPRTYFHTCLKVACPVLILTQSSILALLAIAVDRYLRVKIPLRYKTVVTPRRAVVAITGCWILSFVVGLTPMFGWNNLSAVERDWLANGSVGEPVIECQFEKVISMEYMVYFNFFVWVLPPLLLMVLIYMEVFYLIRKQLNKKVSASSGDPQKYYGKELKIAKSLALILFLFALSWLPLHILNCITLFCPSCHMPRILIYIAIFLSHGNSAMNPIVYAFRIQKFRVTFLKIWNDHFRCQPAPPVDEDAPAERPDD
As to the kind of experiment: Affinity for A1 adenosine receptor by displacement of […] in bovine brain cortical membrane; d= Inactive at highest tested concentration 30 uM. Type of assay: tissue-based. A digest of the protocol:
(§1)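 Bovine cerebral cortex was homogenized in ice-cold 0.32 M sucrose with protease inhibitors and spun at 1000g, then 48000g, at 4 °C. The pellet was treated with adenosine deaminase (2 units/mL) at 37 °C for 60 min. Membranes (0.2-0.3 mg protein) were incubated in triplicate with about 1.2 nM [³H]CHA in Tris-HCl pH 7.7 with MgCl₂ at 25 °C for 45 min. Nonspecific binding was defined with 50 μM R-PIA. Binding was ended by GF/C filtration. Compounds were added in DMSO (2% solvent), up to 30 μM. IC50 was read from semilog plots, and Ki was derived using Kd 10.5 nM.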

For assay [2], the target named is T1, Adenosine receptor A1. As to the kind of experiment: Affinity to A1 adenosine receptor was measured by the displacement of […] in bovine brain cortical membrane. Type of assay: cell membranes. The procedure, abridged:
as §1

In assay [3] the target is Adenosine receptor A2a (Bos taurus). Description: Affinity to A2 adenosine receptor was measured by the displacement of [3H]-CGS- 21680 in bovine brain striatal membrane. For orientation: In a radioligand displacement assay an active substance lowers the binding of a labelled ligand.
For the next assay, the species on record is Bos taurus. Description: Ratio between the Ki values of A2 and A1 receptors.
In assay [4] the test system is Adenosine A2 receptor (Bos taurus). As to the kind of experiment: Displacement of [3H]-CGS- 21680 from A2 adenosine receptor in bovine brain striatal membrane at […]. The note with it: Striatum.

Broadly, the Ki is a measure of affinity in units of concentration, obtained from inhibition or displacement. A higher Ki goes with lower affinity. Regarding `Cn1c(=O)c2nn(C3CCCCC3O)nc2n(C)c1=O` (centres undefined), the Ki entry on Adenosine receptor A1 [1] is given as “Not Active”.

At Adenosine receptor A1 [2], `Cn1c(=O)c2nn(-c3ccc(Cl)cc3N)nc2n(C)c1=O` came in with a Ki of 24 µM.

With `Cn1c(=O)c2c(nnn2C)n(C)c1=O`, at Adenosine receptor A1 [1], the Ki entry is “Not Active”.

`Cn1c(=O)c2c(nnn2C2CCCCC2O)n(C)c1=O` (centres undefined): affinity at Adenosine receptor A1 [2] was put at a Ki of 114 µM.

In the case of `Cn1c(=O)c2c(nnn2-c2ccc(Cl)cc2N)n(C)c1=O`, the affinity on Adenosine receptor A1 [2], expressed as Ki, was 14 µM.

As for `CCCn1c(=O)c2c(nnn2C2CCCCC2O)n(CCC)c1=O` (centres undefined), the Ki in assay [3] is 13.5 µM; on Adenosine receptor A1 [2], 1.8 µM. In addition, the Ratio in the assay listed under Bos taurus is 7.5.

Regarding `Cn1c(=O)c2nn(C3CCCCC3)nc2n(C)c1=O`, the inhibition constant Ki in assay [3] turned out to be 250 µM; at Adenosine receptor A1 [2], 36 µM. The Ratio in the assay listed under Bos taurus was determined as 6.9.

`Cn1c(=O)c2c(ncn2C)n(C)c1=O` [CAFFEINE] came in with an inhibition constant Ki at Adenosine receptor A1 [2] of 29 µM.

Consider `Cn1c(=O)c2c(nnn2C2CC3CCC2C3)n(C)c1=O` (centres undefined), for which the Ki in assay [3] is 4.5 µM; at Adenosine receptor A1 [2] it was 18 µM. In the assay listed under Bos taurus, the Ratio came to 0.25.

For the molecule `CCCn1c(=O)c2c(nnn2C2CCCC2)n(CCC)c1=O`, the values for the Ki (in assay [3]; on Adenosine receptor A1 [2]) were 10 µM and 0.34 µM, respectively. In addition, the Ratio in the assay listed under Bos taurus came out at 29.

Turning to `Cn1c(=O)c2nn[nH]c2n(C)c1=O`, the Ki result at Adenosine receptor A1 [1] is on record as “Not Active”.

Consider `Cn1c(=O)c2c(nnn2C2CCCC2)n(C)c1=O`, for which the values for the Ki (in assay [3]; on Adenosine receptor A1 [2]) were 292 µM and 11 µM, respectively. Further, the Ratio in the assay filed under Bos taurus was found to be 26.

On to `Cn1nc2c(=O)n(C)c(=O)n(C)c2n1`, for which the Ki in assay [3] is 52.8 µM; at Adenosine receptor A1 [1], “Not Active”.

At Adenosine receptor A1 [2], `CCCn1c(=O)c2nn(-c3ccc(Cl)cc3N)nc2n(CCC)c1=O` gave a Ki of 1.5 µM.

The inhibition is how much of the control response was suppressed. Molecule `CCCn1c(=O)c2nn(C3CCCCC3O)nc2n(CCC)c1=O` (centres undefined) yielded an inhibition constant Ki on Adenosine receptor A1 [2] of 1.4 µM. The inhibition in assay [4] came to 20%.

On Adenosine receptor A1 [2], `CCCn1c(=O)c2c(nnn2C2CCCCC2)n(CCC)c1=O` returned a Ki of 1.1 µM.

On to `Cn1c(=O)c2nn(C3CCCC3)nc2n(C)c1=O`, for which the values for the Ki (in assay [3]; at Adenosine receptor A1 [2]) were 58 µM and 110 µM, respectively. For the same molecule, the Ratio in the assay listed under Bos taurus came out at 0.5.

For `CCCn1c(=O)c2nn(C3CCCC3)nc2n(CCC)c1=O`, the Ki in assay [3] is 13 µM; on Adenosine receptor A1 [2] it was 1.3 µM. For the same molecule, in the assay listed under Bos taurus, the Ratio worked out at 10.

`CCCn1c(=O)c2nn(C3CCCCC3)nc2n(CCC)c1=O`: the figures for the Ki (in assay [3]; on Adenosine receptor A1 [2]) were 21.7 µM and 1.6 µM, respectively. In addition, the Ratio in the assay filed under Bos taurus was determined as 13.

Turning to `Cn1c(=O)c2nn(C3CC4CCC3C4)nc2n(C)c1=O` (centres undefined), the Ki in assay [3] came out at 49 µM; at Adenosine receptor A1 [2], 31 µM. In addition, in the assay listed under Bos taurus, the Ratio was 1.6.

For `Cn1c(=O)c2c(nnn2C2CCCCC2)n(C)c1=O`, the Ki worked out at 8.4 µM in assay [3] and 23 µM on Adenosine receptor A1 [2]. Also, the Ratio in the assay filed under Bos taurus is 0.36.

As for `CCCn1c(=O)c2c(nnn2-c2ccc(Cl)cc2N)n(CCC)c1=O`, at Adenosine receptor A1 [2], the affinity, expressed as Ki, was 44 µM.
